Measurements as given in ChEMBL document CHEMBL4330069, “Boosting the efficacy of anti-MRSA β-lactam antibiotics via an easily accessible, non-cytotoxic and orally bioavailable FtsZ inhibitor” (Eur J Med Chem, 2019).
Converted amounts (≈) assume the structure as drawn.

What was measured:
Assay type in all cases: functional
Staphylococcus aureus [1] = experiment: Synergistic antibacterial activity against multidrug-resistant Staphylococcus aureus isolate 2901 assessed as fractional Inhibitory concentration index in presence of amoxicillin by broth microdilution assay
Staphylococcus aureus [2] = experiment: Synergistic antibacterial activity against multidrug-resistant Staphylococcus aureus isolate 2224 assessed as fractional Inhibitory concentration index in presence of amoxicillin by broth microdilution assay
In short: (§1)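 CLSI broth microdilution run on clinical MRSA isolates with each β-lactam alone, the test agent alone, and the two combined; agents dissolved in DMSO. Growth inhibition was read by eye. FIC index = FIC(compound) + FIC(β-lactam), where each FIC is the MIC in combination divided by the MIC alone. An index ≤0.5 was taken as synergy.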

Staphylococcus aureus [3] = experiment: Antibacterial activity against multidrug-resistant Staphylococcus aureus isolate 2224 by broth microdilution assay
In short: (§2)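 Broth microdilution MIC per CLSI guidelines against clinical MRSA isolates, for β-lactams and test compound alone and in combination. Compounds were dissolved in DMSO. Growth was read by eye, in duplicate. FIC index = FIC(compound) + FIC(drug); synergy defined as FIC index ≤0.5.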

Staphylococcus aureus [4] = experiment: Synergistic antibacterial activity against multidrug-resistant Staphylococcus aureus isolate 2490 assessed as fractional Inhibitory concentration index in presence of amoxicillin by broth microdilution assay; in short: as §1
Staphylococcus aureus [5] = experiment: Antibacterial activity against multidrug-resistant Staphylococcus aureus isolate 231 by broth microdilution assay; in short: as §2
Staphylococcus aureus [6] = experiment: Synergistic antibacterial activity against multidrug-resistant Staphylococcus aureus isolate 1717 in presence of methicillin by broth microdilution assay
In short: (§3)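 Clinical MRSA isolate panel; compound and β-lactam tested alone and in combination by CLSI broth microdilution, compounds dissolved in DMSO, growth inhibition scored by eye, run in duplicate. FIC index = FIC(compound) + FIC(drug), each the MIC in combination divided by the MIC alone; an index ≤ 0.5 was called synergy.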

Staphylococcus aureus [7] = experiment: Synergistic antibacterial activity against multidrug-resistant Staphylococcus aureus isolate 757 in presence of cefuroxime by broth microdilution assay
Staphylococcus aureus [8] = experiment: Synergistic antibacterial activity against multidrug-resistant Staphylococcus aureus isolate 2490 assessed as fractional Inhibitory concentration index in presence of cloxacillin by broth microdilution assay; in short: as §1
Staphylococcus aureus [9] = experiment: Synergistic antibacterial activity against multidrug-resistant Staphylococcus aureus isolate 2516 in presence of cefuroxime by broth microdilution assay
In short: (§4)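 CLSI broth microdilution on clinical MRSA isolates. MICs were measured for the β-lactam alone, the test agent alone and the two combined. Compounds were dissolved in DMSO, and growth inhibition was scored by eye. FIC index is the sum, over both agents, of MIC in combination divided by MIC alone. An FIC index ≤0.5 was taken as synergy.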

Staphylococcus aureus [10] = experiment: Synergistic antibacterial activity against multidrug-resistant Staphylococcus aureus isolate 3411 in presence of methicillin by broth microdilution assay
Staphylococcus aureus [11] = experiment: Synergistic antibacterial activity against multidrug-resistant Staphylococcus aureus isolate 417 assessed as fractional Inhibitory concentration index in presence of meropenem by broth microdilution assay
Staphylococcus aureus [12] = experiment: Synergistic antibacterial activity against multidrug-resistant Staphylococcus aureus isolate 1402 assessed as fractional Inhibitory concentration index in presence of amoxicillin by broth microdilution assay; in short: as §1
Staphylococcus aureus [13] = experiment: Synergistic antibacterial activity against multidrug-resistant Staphylococcus aureus isolate 200 in presence of cloxacillin by broth microdilution assay; in short: as §3
Staphylococcus aureus [14] = experiment: Antibacterial activity against Staphylococcus aureus ATCC 29213 by broth microdilution assay
In short: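 Broth microdilution per CLSI guidelines; compounds dissolved in DMSO; single agents tested; growth inhibition read by eye; run in duplicate (table footnote states at least triplicates).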

Staphylococcus aureus [15] = experiment: Synergistic antibacterial activity against multidrug-resistant Staphylococcus aureus isolate 3411 in presence of meropenem by broth microdilution assay
Staphylococcus aureus [16] = experiment: Synergistic antibacterial activity against multidrug-resistant Staphylococcus aureus isolate 1717 assessed as fractional Inhibitory concentration index in presence of methicillin by broth microdilution assay; in short: as §1
Staphylococcus aureus [17] = experiment: Synergistic antibacterial activity against multidrug-resistant Staphylococcus aureus isolate 1449 in presence of amoxicillin by broth microdilution assay; in short: as §3
Staphylococcus aureus [18] = experiment: Synergistic antibacterial activity against multidrug-resistant Staphylococcus aureus isolate 3580 assessed as fractional Inhibitory concentration index in presence of cloxacillin by broth microdilution assay
Staphylococcus aureus [19] = experiment: Synergistic antibacterial activity against multidrug-resistant Staphylococcus aureus isolate 1717 in presence of amoxicillin by broth microdilution assay; in short: as §3
Staphylococcus aureus [20] = experiment: Synergistic antibacterial activity against multidrug-resistant Staphylococcus aureus isolate 417 in presence of amoxicillin by broth microdilution assay
Staphylococcus aureus [21] = experiment: Synergistic antibacterial activity against multidrug-resistant Staphylococcus aureus isolate 1717 in presence of cloxacillin by broth microdilution assay; in short: as §3
Staphylococcus aureus [22] = experiment: Synergistic antibacterial activity against multidrug-resistant Staphylococcus aureus isolate 3411 in presence of cefuroxime by broth microdilution assay
Staphylococcus aureus [23] = experiment: Synergistic antibacterial activity against multidrug-resistant Staphylococcus aureus isolate 417 assessed as fractional Inhibitory concentration index in presence of amoxicillin by broth microdilution assay
Staphylococcus aureus [24] = experiment: Synergistic antibacterial activity against multidrug-resistant Staphylococcus aureus isolate 757 assessed as fractional Inhibitory concentration index in presence of meropenem by broth microdilution assay
Staphylococcus aureus [25] = experiment: Synergistic antibacterial activity against multidrug-resistant Staphylococcus aureus isolate 231 assessed as fractional Inhibitory concentration index in presence of amoxicillin by broth microdilution assay; in short: as §1
Staphylococcus aureus [26] = experiment: Synergistic antibacterial activity against multidrug-resistant Staphylococcus aureus isolate 85 in presence of cefuroxime by broth microdilution assay
Staphylococcus aureus [27] = experiment: Synergistic antibacterial activity against multidrug-resistant Staphylococcus aureus isolate 256 in presence of amoxicillin by broth microdilution assay; in short: as §4
Staphylococcus aureus [28] = experiment: Synergistic antibacterial activity against multidrug-resistant Staphylococcus aureus isolate 2224 in presence of cloxacillin by broth microdilution assay; in short: as §3
Staphylococcus aureus [29] = experiment: Antibacterial activity against Staphylococcus aureus ATCC 29213 harboring FtsZ 64 mutation after 20 hrs; conditions: ATCC 29213, 20 h
In short: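 Broth microdilution MIC per CLSI guidelines, compounds dissolved in DMSO. Resistant mutants were selected by serial passage of ATCC 29213 in LB at 37 °C with shaking at 250 rpm. Each 20 h culture started at half the MIC, and the concentration was doubled at each transfer. Growth inhibition was read by eye, in duplicate.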

Staphylococcus aureus [30] = experiment: Synergistic antibacterial activity against multidrug-resistant Staphylococcus aureus isolate 1136 assessed as fractional Inhibitory concentration index in presence of methicillin by broth microdilution assay; in short: as §1
Staphylococcus aureus [31] = experiment: Synergistic antibacterial activity against multidrug-resistant Staphylococcus aureus isolate 1402 in presence of cefuroxime by broth microdilution assay; in short: as §3
Staphylococcus aureus [32] = experiment: Synergistic antibacterial activity against multidrug-resistant Staphylococcus aureus isolate 2919 assessed as fractional Inhibitory concentration index in presence of amoxicillin by broth microdilution assay
Staphylococcus aureus [33] = experiment: Antibacterial activity against multidrug-resistant Staphylococcus aureus isolate 254 by broth microdilution assay; in short: as §2
Staphylococcus aureus [34] = experiment: Synergistic antibacterial activity against multidrug-resistant Staphylococcus aureus isolate 2901 assessed as fractional Inhibitory concentration index in presence of cefuroxime by broth microdilution assay
Staphylococcus aureus [35] = experiment: Synergistic antibacterial activity against multidrug-resistant Staphylococcus aureus isolate 3580 assessed as fractional Inhibitory concentration index in presence of cefuroxime by broth microdilution assay
Staphylococcus aureus [36] = experiment: Synergistic antibacterial activity against multidrug-resistant Staphylococcus aureus isolate 358 in presence of cloxacillin by broth microdilution assay

## CCCCCCCCCNc1ccc(F)c(C(N)=O)c1F
Staphylococcus aureus [1]
  fractional inhibitory concentration index (FICI): 0.1
Staphylococcus aureus [2]
  fractional inhibitory concentration index (FICI): 0.2
Staphylococcus aureus [3]
  MIC: 1020 µg/mL (≈ 3430 µM)
Staphylococcus aureus [4]
  fractional inhibitory concentration index (FICI): 0.6
Staphylococcus aureus [5]
  MIC: 8 µg/mL (≈ 26.8 µM)
Staphylococcus aureus [6]
  MIC: 2 µg/mL
Staphylococcus aureus [7]
  MIC: 2 µg/mL
Staphylococcus aureus [8]
  fractional inhibitory concentration index (FICI): 0.6
Staphylococcus aureus [9]
  MIC: 2 µg/mL
Staphylococcus aureus [10]
  MIC: 2 µg/mL
Staphylococcus aureus [11]
  fractional inhibitory concentration index (FICI): 0.2
Staphylococcus aureus [12]
  fractional inhibitory concentration index (FICI): 1
Staphylococcus aureus [13]
  MIC: 1 µg/mL
Staphylococcus aureus [14]
  MIC: 3.1 µM (≈ 0.925 µg/mL)
Staphylococcus aureus [15]
  MIC: 4 µg/mL
Staphylococcus aureus [16]
  fractional inhibitory concentration index (FICI): 1.1
Staphylococcus aureus [17]
  MIC: 0.5 µg/mL
Staphylococcus aureus [18]
  fractional inhibitory concentration index (FICI): 0.5
Staphylococcus aureus [19]
  MIC: 2 µg/mL
Staphylococcus aureus [20]
  MIC: 8 µg/mL
Staphylococcus aureus [21]
  MIC: 1 µg/mL
Staphylococcus aureus [22]
  MIC: 2 µg/mL
Staphylococcus aureus [23]
  fractional inhibitory concentration index (FICI): 0.3
Staphylococcus aureus [24]
  fractional inhibitory concentration index (FICI): 4.1
Staphylococcus aureus [25]
  fractional inhibitory concentration index (FICI): 0.5
Staphylococcus aureus [26]
  MIC: 2 µg/mL
Staphylococcus aureus [27]
  MIC: 16 µg/mL
Staphylococcus aureus [28]
  MIC: 2 µg/mL
Staphylococcus aureus [29]
  MIC: 64 µg/mL (≈ 214 µM)
Staphylococcus aureus [30]
  fractional inhibitory concentration index (FICI): 0.3
Staphylococcus aureus [31]
  MIC: 2 µg/mL
Staphylococcus aureus [32]
  fractional inhibitory concentration index (FICI): 0.5
Staphylococcus aureus [33]
  MIC: 16 µg/mL (≈ 53.6 µM)
Staphylococcus aureus [34]
  fractional inhibitory concentration index (FICI): 0.1
Staphylococcus aureus [35]
  fractional inhibitory concentration index (FICI): 0.1
Staphylococcus aureus [36]
  MIC: 1 µg/mL
